In ChEMBL document CHEMBL1153837, “Intracellular pharmacokinetics of once versus twice daily zidovudine and lamivudine in adolescents” (Antimicrob Agents Chemother, 2007):
Values belong to the compound of their own block, whether it stands above or below them.

Experiments:
Homo sapiens [1] = organism: Homo sapiens; assay: AUC in HIV-infected human assessed as Lamivudine triphosphate level in PBMC at 300 mg QD for 7 days in presence of zidovudine; type: ADME, organism-based; conditions: in vivo, 168 h
Outline: (§1)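 Adolescents on Combivir QD (two tablets) gave a predose morning sample, then bloods at 2, 4, 6, 12 and 24 h. PBMC were lysed in 70% methanol (15 mM Tris pH 7.0) and anion-exchange cartridges separated MP/DP/TP by KCl step elution. Fractions were dephosphorylated with acid phosphatase, then ZDV or 3TC was measured by RIA (LOQ 0.15 ng/ml). Noncompartmental parameters; AUC by trapezoidal method; undetectables set to half LLOQ.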

Homo sapiens [2] = organism: Homo sapiens; assay: AUC in HIV-infected human assessed as Lamivudine diphosphate level in PBMC at 300 mg QD for 7 days in presence of zidovudine; type: ADME, organism-based; conditions: in vivo, 168 h; outline: as §1
Homo sapiens [3] = organism: Homo sapiens; assay: AUC in HIV-infected human assessed as Lamivudine monophosphate level in PBMC at 300 mg QD for 7 days in presence of zidovudine; type: ADME, organism-based; conditions: in vivo, 168 h; outline: as §1
Homo sapiens [4] = organism: Homo sapiens; assay: Tmax in HIV-infected human assessed as Lamivudine triphosphate level in PBMC at 300 mg QD for 7 days in presence of zidovudine; type: ADME, organism-based; conditions: in vivo, 168 h; outline: as §1
Homo sapiens [5] = organism: Homo sapiens; assay: Tmax in HIV-infected human assessed as Lamivudine diphosphate level in PBMC at 300 mg QD for 7 days in presence of zidovudine; type: ADME, organism-based; conditions: in vivo, 168 h; outline: as §1
Homo sapiens [6] = organism: Homo sapiens; assay: Tmax in HIV-infected human assessed as Lamivudine monophosphate level in PBMC at 300 mg QD for 7 days in presence of zidovudine; type: ADME, organism-based; conditions: in vivo, 168 h; outline: as §1
Homo sapiens [7] = organism: Homo sapiens; assay: Cmax in HIV-infected human assessed as Lamivudine triphosphate level in PBMC at 300 mg QD for 7 days measured per 10^6 cells in presence of zidovudine; type: ADME, organism-based; set-up: dose 300 mg; conditions: 168 h; outline: as §1
Homo sapiens [8] = organism: Homo sapiens; assay: Cmax in HIV-infected human assessed as Lamivudine diphosphate level in PBMC at 300 mg QD for 7 days measured per 10^6 cells in presence of zidovudine; type: ADME, organism-based; set-up: dose 300 mg; conditions: 168 h; outline: as §1
Homo sapiens [9] = organism: Homo sapiens; assay: Cmax in HIV-infected human assessed as Lamivudine monophosphate level in PBMC at 300 mg QD for 7 days measured per 10^6 cells in presence of zidovudine; type: ADME, organism-based; set-up: dose 300 mg; conditions: 168 h; outline: as §1
Homo sapiens [10] = assay: Drug metabolism in HIV-infected human PBMC assessed as lamivudine parent-drug level at 300 mg administered in two courses, first QD for 7 days followed by BID for 7 to 14 days and second course the subjects were switched to the other regimen measured per 10^6 cells in presence of zidovudine
Homo sapiens [11] = assay: Drug metabolism in HIV-infected human PBMC assessed as lamivudine parent-drug level at 300 mg administered in two courses, first BID for 7 to 14 days followed by QD for 7 days and second course the subjects were switched to the other regimen measured per 10^6 cells in presence of zidovudine
Homo sapiens [12] = assay: Drug metabolism in HIV-infected human PBMC assessed as lamivudine diphosphate level at 300 mg administered in two courses, first QD for 7 days followed by BID for 7 to 14 days and second course the subjects were switched to the other regimen measured per 10^6 cells in presence of lamivudine
Homo sapiens [13] = assay: Drug metabolism in HIV-infected human PBMC assessed as lamivudine monophosphate level at 300 mg administered in two courses, first QD for 7 days followed by BID for 7 to 14 days and second course the subjects were switched to the other regimen measured per 10^6 cells in presence of lamivudine
Homo sapiens [14] = assay: Drug metabolism in HIV-infected human PBMC assessed as lamivudine monophosphate level at 300 mg administered in two courses, first BID for 7 to 14 days followed by QD for 7 days and second course the subjects were switched to the other regimen measured per 10^6 cells in presence of lamivudine
Homo sapiens [15] = assay: Drug metabolism in HIV-infected human PBMC assessed as zidovudine diphosphate level at 600 mg administered in two courses, first QD for 7 days followed by BID for 7 to 14 days and second course the subjects were switched to the other regimen measured per 10^6 cells in presence of Lamivudine; type: ADME, organism-based
Outline: (§2)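 Randomized crossover of Combivir: 600 mg ZDV/300 mg 3TC QD versus 300 mg/150 mg BID, in either order. Predose morning PBMC samples were taken on each regimen. Metabolites were separated on QMA cartridges, acid-phosphatase dephosphorylated, C-18 cleaned and quantified by RIA, reported per 10⁶ cells. Values below LLOQ were imputed as half LLOQ. Regimens were compared by Wilcoxon rank-sum; BID/QD ratios as medians with 95% CI.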

Homo sapiens [16] = assay: Drug metabolism in HIV-infected human PBMC assessed as zidovudine triphosphate level at 600 mg administered in two courses, first QD for 7 days followed by BID for 7 to 14 days and second course the subjects were switched to the other regimen measured per 10^6 cells in presence of Lamivudine; type: ADME, organism-based; outline: as §2
Homo sapiens [17] = assay: Drug metabolism in HIV-infected human PBMC assessed as zidovudine diphosphate level at 600 mg administered in two courses, first BID for 7 to 14 days followed by QD for 7 days and second course the subjects were switched to the other regimen measured per 10^6 cells in presence of Lamivudine; type: ADME, organism-based; outline: as §2
Homo sapiens [18] = organism: Homo sapiens; assay: AUC in HIV-infected human assessed as zidovudine triphosphate level in PBMC at 600 mg QD for 7 days in presence of Lamivudine; type: ADME, organism-based; conditions: in vivo, 168 h; outline: as §1
Homo sapiens [19] = organism: Homo sapiens; assay: AUC in HIV-infected human assessed as zidovudine diphosphate level in PBMC at 600 mg QD for 7 days in presence of Lamivudine; type: ADME, organism-based; conditions: in vivo, 168 h; outline: as §1
Homo sapiens [20] = organism: Homo sapiens; assay: AUC in HIV-infected human assessed as zidovudine monophosphate level in PBMC at 600 mg QD for 7 days in presence of Lamivudine; type: ADME, organism-based; conditions: in vivo, 168 h; outline: as §1
Homo sapiens [21] = assay: Drug metabolism in HIV-infected human PBMC assessed as zidovudine monophosphate level at 600 mg administered in two courses, first BID for 7 to 14 days followed by QD for 7 days and second course the subjects were switched to the other regimen measured per 10^6 cells in presence of Lamivudine; type: ADME, organism-based; outline: as §2
Homo sapiens [22] = assay: Drug metabolism in HIV-infected human PBMC assessed as zidovudine monophosphate level at 600 mg administered in two courses, first QD for 7 days followed by BID for 7 to 14 days and second course the subjects were switched to the other regimen measured per 10^6 cells in presence of Lamivudine; type: ADME, organism-based; outline: as §2
Homo sapiens [23] = assay: Drug metabolism in HIV-infected human PBMC assessed as zidovudine parent-drug level at 600 mg administered in two courses, first BID for 7 to 14 days followed by QD for 7 days and second course the subjects were switched to the other regimen measured per 10^6 cells in presence of Lamivudine; type: ADME, organism-based; outline: as §2
Homo sapiens [24] = assay: Drug metabolism in HIV-infected human PBMC assessed as zidovudine parent-drug level at 600 mg administered in two courses, first QD for 7 days followed by BID for 7 to 14 days and second course the subjects were switched to the other regimen measured per 10^6 cells in presence of Lamivudine; type: ADME, organism-based; outline: as §2
Homo sapiens [25] = assay: Drug metabolism in HIV-infected human PBMC assessed as zidovudine triphosphate level at 600 mg administered in two courses, first BID for 7 to 14 days followed by QD for 7 days and second course the subjects were switched to the other regimen measured per 10^6 cells in presence of Lamivudine; type: ADME, organism-based; outline: as §2
Homo sapiens [26] = organism: Homo sapiens; assay: Tmax in HIV-infected human assessed as zidovudine triphosphate level in PBMC at 600 mg QD for 7 days in presence of Lamivudine; type: ADME, organism-based; conditions: in vivo, 168 h; outline: as §1
Homo sapiens [27] = organism: Homo sapiens; assay: Tmax in HIV-infected human assessed as zidovudine diphosphate level in PBMC at 600 mg QD for 7 days in presence of Lamivudine; type: ADME, organism-based; conditions: in vivo, 168 h; outline: as §1
Homo sapiens [28] = organism: Homo sapiens; assay: Tmax in HIV-infected human assessed as zidovudine monophosphate level in PBMC at 600 mg QD for 7 days in presence of Lamivudine; type: ADME, organism-based; conditions: in vivo, 168 h; outline: as §1
Homo sapiens [29] = organism: Homo sapiens; assay: Cmax in HIV-infected human assessed as zidovudine triphosphate level in PBMC at 600 mg QD for 7 days measured per 10^6 cells in presence of Lamivudine; type: ADME, organism-based; set-up: dose 600 mg; conditions: 168 h; outline: as §1
Homo sapiens [30] = organism: Homo sapiens; assay: Cmax in HIV-infected human assessed as zidovudine diphosphate level in PBMC at 600 mg QD for 7 days measured per 10^6 cells in presence of Lamivudine; type: ADME, organism-based; set-up: dose 600 mg; conditions: 168 h; outline: as §1
Homo sapiens [31] = organism: Homo sapiens; assay: Cmax in HIV-infected human assessed as zidovudine monophosphate level in PBMC at 600 mg QD for 7 days measured per 10^6 cells in presence of Lamivudine; type: ADME, organism-based; set-up: dose 600 mg; conditions: 168 h; outline: as §1
[32] = Half life in HIV-infected human plasma at 1500 mg; type: ADME, cell-free
[33] = Half life in HIV-infected human at 600 mg, po qd; conditions: in vivo
[34] = Half life in HIV-infected human at 300 mg, po bid; conditions: in vivo

AUC (Homo sapiens [1]): 65.19 pmol
AUC (Homo sapiens [2]): 70.01 pmol
AUC (Homo sapiens [3]): 10.42 pmol
Tmax (Homo sapiens [4]): 6.67 h
Tmax (Homo sapiens [5]): 6.37 h
Tmax (Homo sapiens [6]): 6.3 h
Cmax (Homo sapiens [7]): 4840 fmol
Cmax (Homo sapiens [8]): 4424 fmol
Cmax (Homo sapiens [9]): 760 fmol
lamivudine parent-drug uptake (Homo sapiens [10]): 302 pmol
lamivudine parent-drug uptake (Homo sapiens [11]): 437 pmol
lamivudine diphosphate uptake (Homo sapiens [12]): 1934 pmol
lamivudine monophosphate uptake (Homo sapiens [13]): 282 pmol
lamivudine monophosphate uptake (Homo sapiens [14]): 396 pmol
Compound: Nc1ccn([C@@H]2CS[C@H](CO)O2)c(=O)n1 [LAMIVUDINE]

Drug uptake (Homo sapiens [15]): 11.5 fmol
Drug uptake (Homo sapiens [16]): 9.3 fmol
Drug uptake (Homo sapiens [17]): 12.2 fmol
AUC (Homo sapiens [18]): 502 fmol
AUC (Homo sapiens [19]): 627 fmol
AUC (Homo sapiens [20]): 11883 fmol
Drug uptake (Homo sapiens [21]): 75.3 fmol
Drug uptake (Homo sapiens [22]): 76.2 fmol
Drug uptake (Homo sapiens [23]): 23.5 fmol
Drug uptake (Homo sapiens [24]): 23.5 fmol
Drug uptake (Homo sapiens [25]): 15.4 fmol
Tmax (Homo sapiens [26]): 4.74 h
Tmax (Homo sapiens [27]): 3.48 h
Tmax (Homo sapiens [28]): 2.44 h
Cmax (Homo sapiens [29]): 43.9 fmol
Cmax (Homo sapiens [30]): 62.47 fmol
Cmax (Homo sapiens [31]): 2997.65 fmol
half-life [32]: 1 h
half-life [33]: 6.3 h
half-life [34]: 5.48 h
Compound: Cc1cn([C@H]2C[C@H](N=[N+]=[N-])[C@@H](CO)O2)c(=O)[nH]c1=O [ZIDOVUDINE]
